EBI2 antag: EBI2 (human) antagonism. EBI2 beta-arrestin recruitment, luminescence, 7a,25-OHC stimulated. inhibition, % at 5 µM. 360,000 tested, 0.81% active. AID 651636; in the data active = inhibition above about 38%;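 note: enzyme fragment complementation signal reports receptor beta-arrestin coupling in cells; 0% = agonist plus DMSO wells and 100% = wells without agonist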
CCR6 antag: CCR6 (human) receptor antagonism; P51684; CHO-K1 CCR6 PathHunter beta-arrestin, luminescence, CCL20-stimulated; inhibition, % at 20 µM; 340,000 tested, 0.49% active; AID 493098;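 active = compounds whose inhibition of the agonist-driven luminescence signal at 20 µM reaches about 50%, limit read from the data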;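 note: cells stimulated with CCL20 at 14 nM final; plate controls were DMSO with CCL20 for no effect and DMSO without agonist for full effect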
APJ agonist: agonists of human APJ apelin receptor | CHO-K1 APJ PathHunter beta-arrestin, luminescence; 0% DMSO wells, 100% apelin | activation, % at 20 µM | 330,000 tested, 0.11% active | AID 2520;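 active = activation more than six SD over the plate average, tested at 20 µM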;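 note: 0% = DMSO alone and 100% = apelin-13 at 10 nM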
Target sequence (P35414 whole entry, looked up): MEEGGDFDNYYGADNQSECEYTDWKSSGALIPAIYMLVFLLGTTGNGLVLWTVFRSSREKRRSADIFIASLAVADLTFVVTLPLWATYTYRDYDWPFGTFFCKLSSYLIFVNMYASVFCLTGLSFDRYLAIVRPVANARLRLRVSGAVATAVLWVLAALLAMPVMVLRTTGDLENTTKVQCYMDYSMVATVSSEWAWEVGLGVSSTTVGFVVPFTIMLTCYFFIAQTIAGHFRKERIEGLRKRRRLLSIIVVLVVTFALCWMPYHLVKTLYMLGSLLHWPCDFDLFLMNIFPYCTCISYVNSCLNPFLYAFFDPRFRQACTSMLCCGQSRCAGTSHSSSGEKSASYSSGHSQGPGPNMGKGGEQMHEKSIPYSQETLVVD
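Test system: CHO-K1 APJ beta-arrestin complementation cell line | Compound: Single test compound dose, 20 µM final, 1% DMSO | Incubation: Compound 90 min 25 °C, reagent 1 h | Measured by: beta-gal luminescence | Read-out basis: APJ–arrestin association signal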
CXCR6 block: blocks human CXCR6 beta-arrestin recruitment; CHO-K1 PathHunter CXCR6 beta-arrestin, luminescence; inhibition, % at 20 µM; 360,000 tested, 0.36% active; in the data active = inhibition above about 34%, passing the limit was not always enough;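 note: antagonist mode with CXCL16 agonist at 10 nM final; 0% = 10 nM CXCL16 with DMSO and 100% = unstimulated wells without agonist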
APJ antag: blocks the human apelin receptor APJ; 330,000 tested, 0.32% active; CHO-K1 APJ beta-arrestin complementation, luminescence; inhibition, % at 20 µM;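 active = inhibition above about 40% at 20 µM, limit read from the data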;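 note: cells challenged with 10 nM apelin-13 agonist together with compound; plate controls were apelin-13 plus DMSO wells for no effect and DMSO wells lacking apelin-13 for full effect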
EBI2 antag conf: confirmation of human EBI2 receptor antagonists | inhibition, % at 5 µM | AID 651997 | shares compounds with EBI2 antag | EBI2 beta-arrestin luminescence, 7a,25-OHC antagonism | 2,400 tested, 29% active;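 active = inhibition of at least 50%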
EBI2 agonist: activates EBI2, counter-screen for EBI2 antagonists | shares compounds with EBI2 antag | AID 652000 | activation, % at 5 µM | EBI2-expressing cells, agonist mode, luminescence, 60 min; 0% vehicle, 100% 7α,25-dihydroxycholesterol control | 2,400 tested, under 10 active;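 active = activation of at least 50%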
bGal counter: inhibits E. coli beta-galactosidase, counter-screen for EBI2 antagonists; inhibition, % at 5 µM; 2,400 tested, 1% active; shares compounds with EBI2 antag; purified beta-galactosidase, luminescent Galacton Star, 15 min;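 active = replicate-average signal at least 3 plate SD below neutral wells, shown as high inhibition, flagging enzyme-inhibiting false positives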;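 note: 0% = DMSO wells with enzyme and 100% = wells lacking enzyme; higher means stronger loss of beta-gal luminescence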
Starred values were filed as active, the others as inactive. Only some compounds are listed: those with a hit (about 1.5% of all), similar ones and a draw of the others.

For O=C(/C=C/c1ccc(F)cc1)NNC(=O)CCN1CCN(Cc2ccccc2)CC1 the results were EBI2 antag 42*, CCR6 antag -1, APJ agonist -3, CXCR6 block 3, APJ antag 23, EBI2 antag conf 5, EBI2 agonist 0 and bGal counter 5.
For O=C(CSc1ccc2c(c1)OCCO2)NCCc1ccc(Cl)cc1Cl the results were EBI2 antag 63*, CCR6 antag 4, APJ agonist 0, CXCR6 block -2, APJ antag -20, EBI2 antag conf 27, EBI2 agonist 0 and bGal counter -12.
Screening CCN(CCO)c1ncnc2onc(-c3ccc(F)cc3)c12 returned EBI2 antag -11, CCR6 antag 0, APJ agonist -1, CXCR6 block 5 and APJ antag 13.
For COc1ccccc1C1CCN(C(=O)c2cnn(-c3ccccc3)c2C)CC1 the results were EBI2 antag 54*, CCR6 antag 6, APJ agonist -2, CXCR6 block 4, APJ antag -1, EBI2 antag conf 20, EBI2 agonist 2 and bGal counter 7.
For N/C(Cc1ccc([N+](=O)[O-])cc1)=N\OC(=O)c1cccc(Br)c1 the results were EBI2 antag -2, CCR6 antag 2, APJ agonist 4, CXCR6 block -24 and APJ antag -40.
`CCN(CC)c1c(C)nc2ccc(C(=O)Nc3cc(-c4ccccc4)ccc3OC)cn12` gave EBI2 antag 32 and CXCR6 block 10.
Screening COc1ccc(N/C(N)=N/c2nc(C)cc(C)n2)cc1 returned EBI2 antag -11 and CXCR6 block -7.
O=C1NC[C@H](Cc2ccccc2)N(C[C@@H]2CCCN2C[C@H](Cc2ccc(O)cc2)N2C[C@H](Cc3ccccc3)N(CCc3ccccc3)C(=O)C2=O)C1=O was read as EBI2 antag -8 and CXCR6 block 0.
O=C(Nc1ccc(Oc2ccccc2)nc1)C1CCCCN1Cc1cccc(O)c1 (configuration not stated) was read as EBI2 antag 93*, CCR6 antag 6, APJ agonist -4, CXCR6 block 0, APJ antag -18, EBI2 antag conf 74*, EBI2 agonist 0 and bGal counter 7.
`Cc1cc(C)c(S(=O)(=O)N2CCN(C(=O)CCOc3ccccc3C)CC2)c(C)c1` gave EBI2 antag 81*, CCR6 antag 7, APJ agonist -3, CXCR6 block 0, APJ antag -4, EBI2 antag conf 46, EBI2 agonist 2 and bGal counter 8.
For COc1ccc(OC)c2sc(N3CCN(C(=O)c4ccc5ncsc5c4)CC3)nc12 the results were EBI2 antag 54*, CCR6 antag -7, APJ agonist 0, CXCR6 block -19, APJ antag -7, EBI2 antag conf 17, EBI2 agonist -1 and bGal counter -7.
COc1ccc(C2CC(c3ccccc3)=NN2C(=O)COC(=O)c2ccc(S(C)(=O)=O)cc2)cc1 (configuration not stated) was read as EBI2 antag -10, CCR6 antag 5, APJ agonist 10, CXCR6 block 0 and APJ antag -4.
Screening CCCC1NC(=O)c2cccnc2-n2c1nc1ccc(Br)cc1c2=O (configuration not stated) returned EBI2 antag -5 and CXCR6 block -2.
C(=C\c1ccccc1)/CN1CCN(C(c2cccc3ccccc23)c2nnnn2Cc2ccccc2)CC1 (configuration not stated) was read as EBI2 antag 64*, CXCR6 block 12, EBI2 antag conf 31, EBI2 agonist 1 and bGal counter 7.
O=C(c1cc2ccccc2o1)N1CCN(C/C=C/c2ccccc2)CC1 was read as EBI2 antag 86*, CCR6 antag 8, APJ agonist -4, CXCR6 block -4, APJ antag -7, EBI2 antag conf 59*, EBI2 agonist 0 and bGal counter -10.
COC(=O)C1Cc2ccccc2CN1S(=O)(=O)c1ccc(C)cc1 (configuration not stated) was read as EBI2 antag 8, CCR6 antag 0, APJ agonist 1, CXCR6 block 7 and APJ antag -10.
`Nc1c(Cl)cc(C2=NCCn3nc4cc(C(F)(F)F)ccc4c32)cc1Cl` gave EBI2 antag 49*, CCR6 antag 2, APJ agonist -2, CXCR6 block -3, APJ antag 10, EBI2 antag conf 23, EBI2 agonist -1 and bGal counter -8.
Cc1cc(Cl)ccc1NNC(=O)c1c(C)noc1C was read as EBI2 antag -10, CCR6 antag -9, APJ agonist -2, CXCR6 block -11 and APJ antag -14.
`CC(=O)N1CCN(C(=O)c2cc3ccccc3o2)CC1` gave EBI2 antag 6, CCR6 antag 5, APJ agonist 0, CXCR6 block -13 and APJ antag -4.
For COc1cc([N+](=O)[O-])cc(/C=C2/SC(=S)N(Cc3ccccc3)C2=O)c1O the results were EBI2 antag 11, CCR6 antag 45 and CXCR6 block 39.
`Cc1ccc(C)c(S(=O)(=O)N2CCN(C(=O)CCc3nc4ccccc4c(=O)[nH]3)CC2)c1` gave EBI2 antag 3, CCR6 antag 10, APJ agonist -3, CXCR6 block -3 and APJ antag -5.
For O=C(NCCc1ccc(Cl)cc1)c1cccc(S(=O)(=O)N2CCCC2)c1 the results were EBI2 antag 7 and CXCR6 block -3.
`Cc1ccc(/C=C/C(=O)OCC(=O)NC(=O)NCc2ccccc2)cc1` gave EBI2 antag 46*, CCR6 antag 8, APJ agonist -2, CXCR6 block 8, APJ antag -16, EBI2 antag conf 14, EBI2 agonist -1 and bGal counter -7.
Screening COc1ccc(N2CCN(Cc3nc4cc(Cl)ccc4c(=O)[nH]3)CC2)cc1 returned EBI2 antag -14, CCR6 antag -5, APJ agonist -4, CXCR6 block 6 and APJ antag 7.
Screening COC1C=CC(CNC(=O)c2cc3c(=O)n4cccc(C)c4nc3n2C)(OC)O1 (configuration not stated) returned EBI2 antag 49*, CCR6 antag 13, APJ agonist -2, CXCR6 block 25, APJ antag -10, EBI2 antag conf -8, EBI2 agonist 2 and bGal counter 6.
CCOC(=O)C1(C)CCCN(C(=O)c2ccc3c(c2)CCO3)C1 (configuration not stated) was read as EBI2 antag -3 and CXCR6 block -2.
